Measured values of several laboratories.
Each line is one published result; the experiments were not run side by side.
Target: Serine/threonine-protein kinase TBK1 (TBK1, Homo sapiens, UniProt Q9UHD2)
Residues used in one study (Q9UHD2 1-729): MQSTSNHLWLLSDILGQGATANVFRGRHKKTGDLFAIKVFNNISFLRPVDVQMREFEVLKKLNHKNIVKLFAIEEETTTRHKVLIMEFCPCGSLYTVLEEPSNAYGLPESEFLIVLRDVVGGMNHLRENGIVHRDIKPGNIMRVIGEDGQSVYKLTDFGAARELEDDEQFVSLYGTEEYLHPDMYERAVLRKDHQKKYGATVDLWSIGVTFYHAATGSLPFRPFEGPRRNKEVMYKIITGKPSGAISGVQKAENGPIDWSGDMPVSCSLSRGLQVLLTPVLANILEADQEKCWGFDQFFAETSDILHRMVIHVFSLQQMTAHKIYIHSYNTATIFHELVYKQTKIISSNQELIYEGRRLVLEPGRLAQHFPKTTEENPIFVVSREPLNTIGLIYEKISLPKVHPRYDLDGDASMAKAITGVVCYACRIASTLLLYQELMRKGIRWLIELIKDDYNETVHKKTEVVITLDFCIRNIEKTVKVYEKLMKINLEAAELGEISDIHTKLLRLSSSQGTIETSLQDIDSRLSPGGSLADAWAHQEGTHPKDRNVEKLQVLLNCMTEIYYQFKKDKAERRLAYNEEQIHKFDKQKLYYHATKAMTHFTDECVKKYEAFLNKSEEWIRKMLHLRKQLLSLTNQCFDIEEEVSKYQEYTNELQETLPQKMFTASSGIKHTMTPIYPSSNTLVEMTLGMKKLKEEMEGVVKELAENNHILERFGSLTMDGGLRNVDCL

C=CC(=O)N1CCC([C@@H]2CCNc3c(C(N)=O)c(-c4ccc(Oc5ccccc5)cc4)nn32)CC1 — inhibition (enzyme activity, inhibitor; 1 µM): 15%
CC(C)S(=O)(=O)c1ccc2nccc(Nc3ccc4sc(C5CCCC5)nc4c3)c2c1 — activity vs control (enzyme activity, inhibitor; 1 µM): 114%
COc1ccc2[nH]c3c4[nH]c5ccc(OC)cc5c4c4c(c3c2c1)C(=O)NC4=O — remaining binding (binding; 1 µM): 59%
Cc1cc(O)c(-c2ccc([C@@H](C)CN(C)C)cc2)c2c1[nH]c(=O)c1sccc12 — inhibition (enzyme activity, inhibitor; 0.1 µM): -4.68%
C#Cc1cc(-c2cc(Nc3nc(N[C@@H](C)c4ccc(F)cn4)ncc3Cl)n[nH]2)ccc1C=O — inhibition (enzyme activity, inhibitor; 0.2 µM): 5.56%
C[C@H]1CC[C@H](n2c3cnccc3c3cnc(Nc4ccc5c(n4)CCN(C(=O)CO)C5)nc32)CC1 — remaining signal (cell-free assay; 1 µM): 100%
CC#CC(=O)N1CCC[C@H]1c1nc(-c2ccc(C(=O)Nc3ccccn3)cc2)c2c(N)nccn12 — inhibition (enzyme activity, inhibitor; 1 µM): 5%
CCCCC(=O)Nc1ccc(-c2ccc3ncn(CCC)c(=O)c3c2)cn1 — remaining binding (binding, competition with immobilised ligand; 0.5 µM): 100%
